Bfl-1 A1 inh – inhibitors of the anti-apoptotic protein A1, read as caspase activation | 330,000 tested, 0.066% active | AID 2462 | MEF A1-2A-BIM cells, Caspase-Glo 3/7 luminescence, 3 h; percent of clofoctol response, vehicle zero | caspase activation, % (test concentration not listed);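 active = over half of replicate activation scores above 10%, or exactly half above 10 with the replicate mean above 10; inconclusive = replicate mean below 10 yet half the replicates above 10; inactive = over half of replicates below 10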
CHOP inh – inhibitors of CHOP induction in ER stress response | CHO-K1 CHOP-promoter luciferase, tunicamycin-induced, 15-18 h | inhibition, % at 10 µM | 220,000 tested, 3.8% active | AID 2732;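 active = compounds that reduced the stress-induced luciferase reporter signal by more than about 70% of percent inhibition, limit read from the data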;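 note: 0% = tunicamycin plus vehicle and 100% = wells without tunicamycin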
CHOP UPR activ – apoptotic UPR (CHOP) activation; CHO-CHOP luciferase reporter, luminescence; percent of tunicamycin response over DMSO baseline; activation, % at 10 µM; 330,000 tested, 0.34% active; AID 449763;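 active = at 10 µM dose, activation of 40% or more, normalized to positive control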;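 note: 100% = tunicamycin at 10 µg/mL and 0% = DMSO alone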
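System: CHO CHOP reporter cells. Amount: 500 cells per well. Buffer or medium: F12 medium, 10% FBS. Compound dosing: one dose, 10 µM in 0.5% DMSO. Incubation: 6 h compound exposure at 37 °C after overnight seeding. Technique: Steady-Glo luciferase luminescence. Benchmarks: tunicamycin and DMSO controls.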
UPR XBP1 act – activators of adaptive arm of unfolded protein response (XBP1). CHO-XBP1 luciferase reporter, IRE1-XBP1 UPR activation, luminescence; percent of tunicamycin response, DMSO as zero. activation, % at 20 µM. 330,000 tested, 0.33% active. AID 463104;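 active = versus positive control, 20 µM dose yields 30% or more activation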;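 note: 100% = tunicamycin at 10 µg/mL and 0% = DMSO only wells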
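Test system: CHO-XBP1 luciferase reporter cells | Buffer or medium: Serum-containing F12 medium, 10% FBS | Schedule: 6 h compound exposure at 37 °C, 5% CO2 | Detection: Steady-Glo luciferase glow luminescence, 10 min after reagent addition | Read-out basis: Activation, % of tunicamycin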
CHOP inh conf – confirmation of CHOP induction inhibitors. shares compounds with CHOP inh. CHO-CHOP promoter luciferase reporter, tunicamycin-induced, luminescence. inhibition, % at 10 µM. 2,100 tested, 45% active. AID 504437;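 active = mean of three repeat readings of reporter signal inhibition above a set limit, cut at about 70% in these data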;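 note: 0% = tunicamycin plus vehicle and 100% = wells lacking tunicamycin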
UPR CHOP confirm – apoptotic UPR (CHOP) activation, confirmed; shares compounds with CHOP UPR activ; CHO-CHOP cells, CHOP-luciferase reporter luminescence; percent of tunicamycin response, DMSO as zero; activation, % at 10 µM; 1,000 tested, 64% active; in the data active = activation above about 33%;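 note: 0% = DMSO wells and 100% = tunicamycin 10 µg/mL wells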
UPR XBP1 confirm – adaptive UPR (XBP1) activation, confirmed | AID 485299 | 1,000 tested, 63% active | CHO-XBP1 IRE1-XBP1 luciferase reporter, luminescence | shares compounds with UPR XBP1 act | activation, % at 20 µM;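 active = reporter signal at least 30% of the positive control's activation in two or more of four replicate wells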;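 note: plate controls were DMSO negative control for no effect and tunicamycin 10 µg/mL positive control for full effect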
An asterisk follows results filed as active; ? = inconclusive; · = no result given. Many of the other results were omitted from the sample, so hits are more common in it than they were.

SMILES | Bfl-1 A1 inh | CHOP inh | CHOP UPR activ | UPR XBP1 act | CHOP inh conf | others
CCC(C)NC(=O)c1c(N)n(Cc2ccc3c(c2)OCO3)c2nc3ccccc3nc12 (stereo not drawn) | 0 | · | 3 | 1 | ·
CCCCC(=O)N/N=C/c1c(O)n(CCCC)c(=S)[nH]c1=O | 0 | 32 | 0 | 1 | ·
COC(=O)C[C@]1(C(=O)OC)CN(C#N)N(c2ccc(Cl)cc2)C12c1ccccc1-c1ccccc12 | 0 | · | -10 | -7 | 129*
CCCCn1c(O)c(C(C)=NCCCN(C)C)c(=O)[nH]c1=O | 2 | 29 | 0 | -1 | ·
C[C@]12CCC3[C@@H](CCC4=CC(=O)CC[C@@]43CO)C1CCC2=O (stereo partly drawn) | 1 | · | 0 | 4 | ·
O=C1NC(=O)N(Cc2ccccc2)C(=O)/C1=C\c1ccco1 | 0 | 106* | 2 | 71* | -47 | UPR XBP1 confirm=29*
CCC(C)n1c(O)c(/C=N/N2CCOCC2)c(=O)[nH]c1=S (stereo not drawn) | 0 | 13 | -1 | 0 | ·
Cc1cc(C)cc(N2C(=O)NC(=O)/C(=C\C=C\c3ccco3)C2=O)c1 | 1 | 107* | · | · | -16
CCOC(=O)c1c(-n2c(C)cc(C=C3C(=O)NC(=O)NC3=O)c2C)sc2c1CCCC2 | 0 | 96* | 5 | 0 | 42
O=S1(=O)CCN(CCc2c[nH]c3ccccc23)CC1 | 0 | -12 | 6 | 1 | ·
CC12CN3CCN(CC(C3)/C1=N/NC(N)=O)C2 | 0 | -2 | -3 | -3 | ·
C=Cn1ccnc1P(=S)(c1ccc(Cl)cc1)c1nccn1C=C | 0 | -7 | -1 | -3 | ·
Cc1cccc(NP(=O)(Oc2ccccc2F)Oc2ccccc2F)c1C | 0 | 58 | 1 | -3 | ·
CN[C@H]1C[C@H]2O[C@@](C)([C@H]1OC)n1c3ccccc3c3c4c(c5c6ccccc6n2c5c31)C(=O)NC4 | · | 108* | -6 | -11 | 121*
O=c1[nH]c(=O)n(C2CCCCCC2)c(O)c1C=NCCCN1CCOCC1 | 2 | 12 | -2 | -5 | ·
N/C(=N\[N+](=O)[O-])N1CCN(C(=O)OC2CCCC2)CC1 | 1 | · | 2 | -5 | ·
CCOc1ccccc1N=C1SCCCN1C | 1 | 33 | -2 | -2 | ·
COc1ccc(N=Cc2c(O)n(Cc3cccs3)c(=O)[nH]c2=O)cc1 | -1 | 81* | 1 | 3 | ·
COC(=O)[C@@H]1[C@@H](C(=O)OC)C2(c3ccccc3-c3ccccc32)N(c2ccc(Cl)cc2)N1C#N | -1 | 109* | -10 | -7 | 124*
Cc1cc(C)cc(N2C(=O)NC(=O)/C(=C\c3cc(C)n(C)c3C)C2=O)c1 | 1 | 10 | -1 | 0 | ·
CCOc1ccc(N2C(=O)/C(=C\c3cccs3)C(=O)NC2=S)cc1 | 1 | 106* | 268* | -7 | -100 | UPR CHOP confirm=63*
CN(C)C(=S)SSC(=S)N(C)C | 0 | 106* | · | · | -134
Cc1ccc(NP(=O)(Oc2ccccc2F)Oc2ccccc2F)cc1 | 0 | 98* | 0 | -2 | 101*
NS(=O)(=O)c1ccc(-c2ccc(C=C3C(=O)NC(=O)NC3=O)o2)cc1 | 0 | · | 3 | -2 | ·
CSc1ncc(/C=C2/C(=O)NC(=O)N(c3ccc(C)cc3)C2=O)cn1 | 1 | -4 | -1 | -3 | ·
SMILES | Bfl-1 A1 inh | CHOP inh | CHOP UPR activ | UPR XBP1 act | CHOP inh conf | others
COc1ccc(N=Cc2c(O)n(CC3CCCO3)c(=O)[nH]c2=O)cc1 (stereo not drawn) | -1 | -14 | -1 | -1 | ·
CCC(C)NC(=O)c1c(N)n(CC2CCCO2)c2nc3ccccc3nc12 (stereo not drawn) | -1 | 96* | 1 | 1 | 103*
Cc1ccc(N2C(=O)NC(=O)/C(=C/c3cnn(-c4ccc(C)cc4)c3)C2=O)cc1 | 0 | 102* | 87* | 3 | -79 | UPR CHOP confirm=93*
CN1C2CCC1/C(=C/c1ccccn1)C(=O)/C2=C\c1ccccn1 | ? | 108* | · | · | 111*
C/C=C(\C)C(=O)OC1C(C)=C2C(C1OC(=O)CCCCC)C(C)(OC(C)=O)CC(OC(=O)CCC)C1(O)C2OC(=O)C1(C)O (stereo not drawn) | 0 | 105* | 22 | 61* | 125*
CCCC(C)C1(CC)C(=O)NC(=Nc2ccc(OC)cc2)NC1=O (stereo not drawn) | -1 | 3 | -2 | 1 | ·
C=CCn1c(O)c(C=Nc2ccc(F)cc2)c(=O)[nH]c1=O | 0 | · | 0 | -3 | ·
N=C(N)c1c(O)n(C2CCCCC2)c(=O)n(C2CCCCC2)c1=O | 0 | 108* | 0 | 7 | 73*
CCCCCCn1c(=O)c(C(=O)Nc2cnccn2)c(O)c2ccccc21 | 0 | 96* | 14 | 4 | 120*
Clc1ccc2c(c1)C(c1ccccc1Cl)=NCc1nnc(N3CCN(CCSc4ccccc4)CC3)n1-2 | 1 | 53 | -1 | -4 | ·
CCOC(=O)C1(CCc2ccccc2)CCN(Cc2ccc3c(c2)OCCO3)CC1 | 0 | 10 | -2 | -3 | ·
C[C@H]1C[C@@H](C)C(=O)[C@@H]([C@H](O)CC2CC(=O)NC(=O)C2)C1 | -1 | 103* | -5 | -5 | 110*
Cc1cc(C(=O)N=Nc2c(O)n(C)c3ccccc23)c(C)o1 | -4 | -4 | 2 | -3 | ·
O=C1NC(=O)C(=Cc2ccc(SC3CCCCC3)o2)C(=O)N1 | 0 | 108* | 2 | 1 | 55
CCc1ccc(NP(=O)(Oc2ccccc2F)Oc2ccccc2F)cc1 | 0 | 98* | -1 | -4 | 102*
COC(=O)[C@]12OC[C@]34C([C@@H](O)[C@@H]1O)[C@]1(C)CC(=O)C(O)=C(C)[C@@H]1C[C@H]3OC(=O)[C@H](O)[C@@H]24 (stereo partly drawn) | 0 | 104* | -5 | -4 | 108*
CCOC(=O)C1(CCOc2ccccc2)CCN(Cc2ccc(C)s2)CC1 | 0 | 101* | -1 | -2 | 57
O=c1c(C=NCc2cccs2)c(O)n(C2CCCCC2)c(=O)n1C1CCCCC1 | 0 | 25 | -3 | -2 | ·
CCN1C(=O)C(=Cc2ccc(C)s2)C(=O)N(CC)C1=S | 0 | 106* | 9 | 9 | -23
O=C(CSC1c2ccccc2-c2ccccc21)N/N=C/c1ccccc1O | -2 | 100* | -3 | 1 | 118*
O=c1[nH]c(=O)n(CC2CCCO2)c(O)c1/C=C1\C=Nc2ccccc21 (stereo not drawn) | -1 | 2 | 0 | 1 | ·
O=C1NC(=O)C(=Cc2ccc(-c3cc(Cl)ccc3[N+](=O)[O-])o2)C(=O)N1 | · | 105* | · | · | -60

Screens as filed in PubChem BioAssay.
